Source: PMC4334733 (International journal of toxicology, 2015)
“And” between values parts separate entries of the source, which are not always exact repeats. Equal values may be shown once. “Also recorded” adds a separate entry of the source. Where a name gives a salt, the structure may show the parent alone.

Legend:
rats = conditions: oral 100 mg/kg TDF for 8 weeks; cited from earlier work
kidney gene expression = assay: Toxicogenomics: microarray gene expression analysis of kidney; type: in vivo, mouse
Female BALB/c mice = assay: 13-week daily oral toxicity study of TDF; type: in vivo, mouse; conditions: for Clinical Chemistry, Day 29 and Day 92: CHO cholesterol, TRI triglycerides
Wistar rats = conditions: 600 mg/kg TDF for 5 weeks; cited from earlier work
liver gene expression = assay: Toxicogenomics: microarray gene expression analysis of liver; type: in vivo, mouse; conditions: 1000 mg/kg TDF for 91 days vs vehicle
How it was run: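 Female BALB/c mice received 1000 mg/kg by daily oral gavage for 91 days, or vehicle (50 mM trisodium citrate dihydrate), n=7 per group. They were killed on Day 92, 24 hr after the last dose. Total RNA from a 20–50 mg left liver lobe section was hybridized to Mouse Gene 1.0 ST arrays. Fold change versus vehicle was tested by t-test with Benjamini-Hochberg correction.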

[1] = type: in vivo, mouse
How it was run: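 Female BALB/c mice were gavaged daily (10 ml/kg) at 50, 500 or 1000 mg/kg; the vehicle was 50 mM trisodium citrate dihydrate. Tenofovir was quantified against 2.5–2000 ng/ml plasma standards using peak area ratio to indinavir and 1/y-weighted linear regression. Noncompartmental Cmax, Tmax and AUClast were derived.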

[2] = kidney, 1000 mg/kg TDF for 91 days vs vehicle, regulation Down, p<0.05, N=7
[3] = kidney, 1000 mg/kg TDF for 91 days vs vehicle, regulation Up, p<0.05, N=7

Compound: CC(C)OC(=O)OCOP(=O)(CO[C@H](C)Cn1cnc2c(N)ncnc21)OCOC(=O)OC(C)C [TDF, Tenofovir disoproxil fumarate]
- Renal toxicity (rats): induced renal toxicity
- Fold change of gene expression in the kidney (all changes) (kidney gene expression; 1000 mg/kg TDF vs vehicle, Day 92): less than 2 fold
- Fold Change, Cyp4b1 (kidney gene expression; [2]): 1.60 fold
- Fold Change, Polr3e (kidney gene expression; [2]): 1.87 fold
- Fold Change, Gm10804 (predicted gene 10804) (kidney gene expression; [3]): 1.65 fold
- Fold Change, Rorc (RAR-related orphan receptor gamma) (kidney gene expression; [3]): 1.77 fold
- Survival (Female BALB/c mice; TDF 0, 50, 500 or 1000 mg/kg po daily for 1, 28 or 91 days): All animals survived until their scheduled sacrifice
- Clinical Observations: Gasping (incidence) (Female BALB/c mice; TDF 50 mg/kg po daily): 0
- Clinical Observations: Hunched Posture (incidence) (Female BALB/c mice; TDF 50 mg/kg po daily): 0
- Clinical Observations: Hypoactivity (incidence) (Female BALB/c mice; TDF 50 mg/kg po daily): 0
- Clinical Observations: Ruffled Fur (incidence) (Female BALB/c mice; TDF 50 mg/kg po daily): 9 out of 35 and 9 of 35
- Mortality (Female BALB/c mice; TDF 50 mg/kg po daily): 0
- Clinical Chemistry, Day 29 and Day 92 (Female BALB/c mice; TDF 50 mg/kg po daily): ^↓(CHO, TRI)
- Clinical Observations: Gasping (incidence) (Female BALB/c mice; TDF 500 mg/kg po daily): 0
- Clinical Observations: Hunched Posture (incidence) (Female BALB/c mice; TDF 500 mg/kg po daily): 0
- Clinical Observations: Hypoactivity (incidence) (Female BALB/c mice; TDF 500 mg/kg po daily): 0
- Clinical Observations: Ruffled Fur (incidence) (Female BALB/c mice; TDF 500 mg/kg po daily): 9 out of 35 and 9 of 35
- Mortality (Female BALB/c mice; TDF 500 mg/kg po daily): 0
- Clinical Chemistry, Day 29 and Day 92 (Female BALB/c mice; TDF 500 mg/kg po daily): ^↓(CHO, TRI)
- Clinical Observations: Gasping (incidence) (Female BALB/c mice; TDF 1000 mg/kg po daily): two mice and 2 of 35
- Clinical Observations: Hunched Posture (incidence) (Female BALB/c mice; TDF 1000 mg/kg po daily): one mouse and 1 of 35
- Clinical Observations: Hypoactivity (incidence) (Female BALB/c mice; TDF 1000 mg/kg po daily): two mice and 2 of 35
- Clinical Observations: Ruffled Fur (incidence) (Female BALB/c mice; TDF 1000 mg/kg po daily): 31 out of 35 and 31 of 35
- Histopathology: Liver (Days 29 and 92) (Female BALB/c mice; TDF 1000 mg/kg po daily): Minimal/Mild Cytomegaly
- Mortality (Female BALB/c mice; TDF 1000 mg/kg po daily): 0
- Body Weight (Female BALB/c mice; TDF 1000 mg/kg po daily, vs control): significantly lower mean body weights; also recorded: ^↓(Days 36 and 43)
- Clinical Chemistry, Day 29 and Day 92 (Female BALB/c mice; TDF 1000 mg/kg po daily): ^↓(CHO, TRI)
- Liver cytomegaly after 4-week recovery (Female BALB/c mice; TDF 1000 mg/kg, Day 119 necropsy): not present; also recorded: not observed
- Decreases in cholesterol (CHO) and triglyceride (TRI) levels (Female BALB/c mice; TDF 1000 mg/kg, study Days 29 and 92): 30–48%
- Liver cytomegaly, minimal or mild (incidence) (Female BALB/c mice; TDF 1000 mg/kg/day for 28 days, necropsy Day 29): 7 of 10
- Liver cytomegaly, minimal or mild (incidence) (Female BALB/c mice; TDF 1000 mg/kg/day for 91 days, necropsy Day 92): 6 of 15
- Histopathologic changes in the kidneys (Female BALB/c mice; any dose group): No histopathologic changes
- Nephrotoxicity (Wistar rats): nephrotoxicity was observed
- Fold Change, Cml3 (camello-like 3) (liver gene expression; down expressed, p<0.05, N=7): 2.08 fold
- Fold Change, Gm4952 (liver gene expression; down expressed, p<0.05, N=7): 2.15 fold
- Fold Change, Gm15401 (liver gene expression; down expressed, p<0.05, N=7): 2.44 fold
- Fold Change, Rgs16 (liver gene expression; down expressed, p<0.05, N=7): 2.86 fold
- Fold Change, Serpinb1a (liver gene expression; down expressed, p<0.05, N=7): 2.70 fold
- Fold Change, Gria3 (liver gene expression; upward expressed, p<0.05, N=7): 3.34 fold
- Fold Change, Phlda3 (liver gene expression; upward expressed, p<0.05, N=7): 2.41 fold
- Fold Change, Rdh11 (liver gene expression; upward expressed, p<0.05, N=7): 2.09 fold
- Fold Change, Snord116 (liver gene expression; upward expressed, p<0.05, N=7): 2.15 fold
- Fold Change, Sult1e1 (liver gene expression; upward expressed, p<0.05, N=7): 4.39 fold
- Fold Change, Cdkn1a (cyclin-dependent kinase inhibitor 1A, P21) (liver gene expression; upward expressed, p<0.05, N=7, 1000 mg/kg): 3.7 fold and 3.70 fold

Compound: C[C@H](Cn1cnc2c(N)ncnc21)OCP(=O)(O)O [Tenofovir]
- Liver cytomegaly (Female BALB/c mice; 50 or 500 mg/kg/day): not present
- Mouse AUC plasma level of tenofovir relative to healthy volunteers ([1]; after 1000 mg/kg dose, human value ref 29): approximately eight
- Accumulation between dosing Days 1 and 91 (Cmax or AUC) ([1]; plasma tenofovir, oral TDF 50-1000 mg/kg daily): no evidence of accumulation
